In PMC7446891 (Bioorganic & medicinal chemistry, 2020):

Target: EphA2 (Homo sapiens, UniProt P29317)
Test: EphA2 activation
Type: cell-based
Conditions: 2 μM in 0.1% DMSO, 1hr, U251 EphA2 cells, vs DMSO control
Method in brief: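 EphA2-overexpressing U251 cells were seeded at 100,000/well, grown 24 h, then given 2 μM test compound in 0.1% DMSO (1 hr per legend; methods text gives 30 min), with 0.1% DMSO vehicle. Cells were lysed 20 min in modified RIPA (pH 7.4, vanadate, NaF, protease inhibitors), immunoprecipitated, then blotted for pEphA/B (1:500) and EphA2 (1:1000), HRP anti-rabbit, chemiluminescence. Bands were quantified by densitometry, 3 experiments, unpaired t-test vs DMSO.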

Chain of EphA2 (P29317 24-976): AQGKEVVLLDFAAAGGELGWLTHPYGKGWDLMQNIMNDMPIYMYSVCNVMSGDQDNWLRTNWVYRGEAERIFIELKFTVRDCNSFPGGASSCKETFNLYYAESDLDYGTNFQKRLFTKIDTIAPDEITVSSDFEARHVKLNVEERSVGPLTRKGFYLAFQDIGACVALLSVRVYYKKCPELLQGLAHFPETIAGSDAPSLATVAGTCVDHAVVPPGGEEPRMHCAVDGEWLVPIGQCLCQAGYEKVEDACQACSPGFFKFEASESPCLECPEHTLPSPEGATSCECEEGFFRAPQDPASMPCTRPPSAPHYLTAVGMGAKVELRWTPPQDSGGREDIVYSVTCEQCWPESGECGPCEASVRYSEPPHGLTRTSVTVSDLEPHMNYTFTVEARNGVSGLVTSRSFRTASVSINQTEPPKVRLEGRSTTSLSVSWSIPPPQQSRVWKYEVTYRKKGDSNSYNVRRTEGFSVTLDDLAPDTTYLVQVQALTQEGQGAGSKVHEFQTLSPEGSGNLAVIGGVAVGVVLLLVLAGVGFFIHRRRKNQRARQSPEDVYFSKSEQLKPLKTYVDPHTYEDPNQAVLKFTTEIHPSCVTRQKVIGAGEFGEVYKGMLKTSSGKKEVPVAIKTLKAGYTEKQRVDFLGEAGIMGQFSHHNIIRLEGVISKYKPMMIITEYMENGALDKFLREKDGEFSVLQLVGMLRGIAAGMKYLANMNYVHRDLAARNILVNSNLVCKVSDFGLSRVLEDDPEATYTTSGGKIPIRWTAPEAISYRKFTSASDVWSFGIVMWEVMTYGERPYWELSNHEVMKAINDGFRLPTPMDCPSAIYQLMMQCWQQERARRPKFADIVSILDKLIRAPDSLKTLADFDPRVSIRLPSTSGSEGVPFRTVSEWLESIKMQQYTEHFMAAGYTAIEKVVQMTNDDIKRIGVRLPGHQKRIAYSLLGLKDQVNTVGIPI

| Compound | EphA2 phosphorylation (pEphA/B vs total EphA2) |
| --- | --- |
| COc1cc2nc(N3CCN(C(=O)OCCOC(=O)N4CCN(c5nc(N)c6cc(OC)c(OC)cc6n5)CC4)CC3)nc(N)c2cc1OC [Compound 3d, ethane-1,2-diyl bis(4-(4-amino-6,7-dimethoxyquinazolin-2-yl)piperazine-1-carboxylate)] | did not show clear EphA2 activation |
| COc1cc2nc(N3CCN(C(=O)Oc4ccc(C(C)(C)c5ccc(OC(=O)N6CCN(c7nc(N)c8cc(OC)c(OC)cc8n7)CC6)cc5)cc4)CC3)nc(N)c2cc1OC [Compound 3e, propane-2,2-diylbis(4,1-phenylene)bis(4-(4-amino-6,7-dimethoxyquinazolin-2-yl)piperazine-1-carb oxylate)] | better activity to induce EphA2 phosphorylation |
| COc1cc2nc(N3CCN(C(=O)c4cccc(NC(=O)OCCOCCOCCOC(=O)Nc5cccc(C(=O)N6CCN(c7nc(N)c8cc(OC)c(OC)cc8n7)CC6)c5)c4)CC3)nc(N)c2cc1OC [Compound 7bg, (ethane-1,2-diylbis(oxy))bis(ethane-2,1-diyl)bis((3-(4-(4-amino-6,7-dimethoxyquinazolin-2-yl)piperazine-1-carbonyl)phenyl)carbamate)] | statistical significance compared to control |
